Residues, ends and D or L forms follow the SMILES beside them.
How the values were obtained:
[1] = biological target: T1, Integrin alpha-IIb/beta-3 (Homo sapiens, UniProt P05106+P08514); test: Ability to inhibit the aggregation of fixed human platelets; format: functional
Summary of the method: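 Human gel-filtered platelets activated with α-thrombin 1 U/mL (final) for 2 min at room temperature, then thrombin inhibitor 20 μM, fixed in 0.5% paraformaldehyde for 30 min, washed and resuspended at 2×10^8 cells/mL in Tyrode's-HSA. Compound preincubated 1 min with the suspension. Rate relative to no-antagonist control; IC50 calculated.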
Target sequence in this assay (P05106 27-788 limits assumed): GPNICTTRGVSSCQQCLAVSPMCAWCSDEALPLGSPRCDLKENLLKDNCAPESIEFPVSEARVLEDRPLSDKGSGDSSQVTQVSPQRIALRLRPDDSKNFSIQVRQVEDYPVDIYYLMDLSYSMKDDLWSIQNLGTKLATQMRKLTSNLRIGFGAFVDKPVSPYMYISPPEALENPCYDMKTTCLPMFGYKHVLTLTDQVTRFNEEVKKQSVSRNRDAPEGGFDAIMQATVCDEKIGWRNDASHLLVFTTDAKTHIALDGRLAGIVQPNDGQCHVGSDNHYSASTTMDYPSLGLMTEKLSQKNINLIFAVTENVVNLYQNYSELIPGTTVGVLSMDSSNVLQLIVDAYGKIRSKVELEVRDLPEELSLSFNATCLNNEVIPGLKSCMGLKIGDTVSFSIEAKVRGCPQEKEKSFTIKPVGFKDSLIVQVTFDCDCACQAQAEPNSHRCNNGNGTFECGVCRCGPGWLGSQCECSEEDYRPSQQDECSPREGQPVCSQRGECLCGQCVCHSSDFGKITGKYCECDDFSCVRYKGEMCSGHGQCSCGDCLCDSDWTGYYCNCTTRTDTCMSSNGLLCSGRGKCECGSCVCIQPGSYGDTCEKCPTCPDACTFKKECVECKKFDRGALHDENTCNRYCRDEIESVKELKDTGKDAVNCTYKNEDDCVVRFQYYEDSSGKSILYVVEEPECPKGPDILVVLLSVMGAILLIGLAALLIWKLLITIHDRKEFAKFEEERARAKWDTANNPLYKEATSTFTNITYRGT
Target sequence in this assay (P08514 32-887 limits assumed): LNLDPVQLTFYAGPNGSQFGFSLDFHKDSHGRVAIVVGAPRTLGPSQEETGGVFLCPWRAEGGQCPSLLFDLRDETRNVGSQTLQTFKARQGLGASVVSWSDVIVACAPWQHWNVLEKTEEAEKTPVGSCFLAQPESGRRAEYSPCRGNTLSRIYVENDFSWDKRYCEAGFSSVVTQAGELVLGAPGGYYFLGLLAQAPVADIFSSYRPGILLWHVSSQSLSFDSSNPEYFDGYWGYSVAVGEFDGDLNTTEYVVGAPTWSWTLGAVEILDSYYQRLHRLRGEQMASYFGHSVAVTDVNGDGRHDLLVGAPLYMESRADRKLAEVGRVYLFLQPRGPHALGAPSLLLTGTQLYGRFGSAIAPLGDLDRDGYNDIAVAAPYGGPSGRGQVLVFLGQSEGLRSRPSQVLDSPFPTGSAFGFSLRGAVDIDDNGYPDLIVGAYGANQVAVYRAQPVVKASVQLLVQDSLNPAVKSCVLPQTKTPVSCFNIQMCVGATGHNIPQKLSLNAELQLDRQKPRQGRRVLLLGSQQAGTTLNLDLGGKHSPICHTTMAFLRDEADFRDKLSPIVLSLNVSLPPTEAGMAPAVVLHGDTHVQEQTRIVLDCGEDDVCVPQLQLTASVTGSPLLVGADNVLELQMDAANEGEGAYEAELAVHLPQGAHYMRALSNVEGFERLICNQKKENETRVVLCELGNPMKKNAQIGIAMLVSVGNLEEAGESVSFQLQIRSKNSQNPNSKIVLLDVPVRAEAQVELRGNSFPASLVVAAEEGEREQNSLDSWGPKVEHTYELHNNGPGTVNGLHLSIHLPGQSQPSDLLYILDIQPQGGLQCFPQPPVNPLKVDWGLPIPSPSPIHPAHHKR
Target sequence in this assay (P08514 891-1039 limits assumed): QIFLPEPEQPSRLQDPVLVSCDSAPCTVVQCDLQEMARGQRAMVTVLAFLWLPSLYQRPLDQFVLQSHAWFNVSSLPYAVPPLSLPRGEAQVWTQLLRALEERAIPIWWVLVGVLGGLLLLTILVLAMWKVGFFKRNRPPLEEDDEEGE

[2] = biological target: T1, Integrin alpha-IIb/beta-3; test: Inhibition of radiolabeled fibrinogen binding to activated human platelets.; format: functional
Summary of the method: (§1)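 Washed human platelets at 1×10^8/mL in Tyrode's buffer, run in duplicate. Inhibitor and labelled fibrinogen added before agonist, either TRAP (SFLLRN-NH2) 100 μM or ADP 10 μM. Incubated 30 min at room temperature, spun through a 20% sucrose cushion, pellet γ-counted. IC50 determined.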
Target sequence in this assay (P05106 27-788 limits assumed): as the sequence (P05106 27-788 limits assumed) above
Target sequence in this assay (P08514 32-887 limits assumed): as the sequence (P08514 32-887 limits assumed) above
Target sequence in this assay (P08514 891-1039 limits assumed): as the sequence (P08514 891-1039 limits assumed) above

[3] = biological target: T1, Integrin alpha-IIb/beta-3; test: Inhibition of radiolabeled fibrinogen binding to activated human platelets; format: functional; summary of the method: as §1
Target sequence in this assay (P05106 27-788 limits assumed): as the sequence (P05106 27-788 limits assumed) above
Target sequence in this assay (P08514 32-887 limits assumed): as the sequence (P08514 32-887 limits assumed) above
Target sequence in this assay (P08514 891-1039 limits assumed): as the sequence (P08514 891-1039 limits assumed) above

[4] = biological target: Integrin alpha-V/beta-3 (Homo sapiens); test: Inhibition of HUVEC adhesion to fibrinogen-coated plates
[5] = biological target: Integrin alpha-V/beta-3 (Homo sapiens); test: Inhibition of HUVEC adhesion to fibronectin-coated plates
[6] = biological target: T1, Integrin alpha-IIb/beta-3; test: Percent inhibition of ex vivo platelet aggregation after 1 hour of administration; format: functional, organism-based; settings: concentration not given here
Summary of the method: (§2)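 Mongrel dogs of either sex dosed by intragastric gavage, compound dissolved in deionized water. Citrated venous blood drawn 10 min predose and at 1, 3, 6, 12 and 24 h. PRP adjusted to 300 000 platelets/μL, stirred at 37 °C, primed with epinephrine 1 μM, then ADP 10 μM added. Light-transmission slope read in duplicate, expressed as % decrease versus predose PRP. Mean of at least two dogs per dose.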

[7] = biological target: T1, Integrin alpha-IIb/beta-3; test: Percent inhibition of ex vivo platelet aggregation after 3 hours of administration; format: functional, organism-based; settings: concentration not given here; summary of the method: as §2
[8] = biological target: T1, Integrin alpha-IIb/beta-3; test: Percent inhibition of ex vivo platelet aggregation after 6 hours of administration; format: functional, organism-based; settings: concentration not given here; summary of the method: as §2
[9] = biological target: T1, Integrin alpha-IIb/beta-3; test: Inhibition of ex vivo platelet aggregation after 1 hr treatment; format: functional; settings: concentration not given here; summary of the method: as §2
[10] = biological target: T1, Integrin alpha-IIb/beta-3; test: Inhibition of ex vivo platelet aggregation after 3 hr treatment; format: functional; settings: concentration not given here; summary of the method: as §2
[11] = biological target: T1, Integrin alpha-IIb/beta-3; test: Inhibition of ex vivo platelet aggregation after 6 hr treatment; format: functional; settings: concentration not given here; summary of the method: as §2
[12] = Compound was evaluated for the rate of degradation by Carboxypeptidase A.; format: ADME
Summary of the method: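 Bovine pancreatic carboxypeptidase A diluted in 5% LiCl, activity checked with hippuryl-L-phenylalanine. Substrate made up at 1.0 mM in 0.05 M Tris with 1.0 M NaCl, pH 7.5, then combined with enzyme (2.0 units total). Incubated 60 min at room temperature, with hydrolysis followed by HPLC every 9 min. Rate of hydrolysis normalized to 1 unit of enzyme.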

[13] = biological target: Integrin alpha-V/beta-3 (Homo sapiens); test: Inhibition of HUVEC adhesion to vitronectin-coated plates

CC(C)[C@H](NC(=O)[C@H](CC(=O)O)NC(=O)CNC(=O)[C@@H](N)CCCNC(=N)N)C(=O)O (H-RGDV-OH)
IC50 [1]: 10 µM

CCN(CC(=O)N[C@@H](CC(=O)O)C(=O)N[C@@H](Cc1ccc2ccccc2c1)C(=O)O)C(=O)CCCC1CCNCC1
IC50 [2]: 0.022 µM

CCN(CC(=O)N[C@@H](CC(=O)O)C(=O)N[C@@H](C(=O)O)C(C)C)C(=O)CCCC1CCNCC1
IC50 [1]: 0.72 µM
IC50 [3]: 0.26 µM

CCN(CC(=O)N[C@@H](CC(=O)O)C(=O)N[C@@H](CC1CCCCC1)C(N)=O)C(=O)CCCC1CCNCC1
IC50 [2]: 0.028 µM
IC50 [1]: 0.097 µM
IC50 [4]: > 2350 µM
IC50 [5]: > 2400 µM

CC(C)[C@H](NC(=O)[C@H](CC(=O)O)NC(=O)CNC(=O)CCCC1CCNCC1)C(=O)O
inhibition [6]: 47%
inhibition [7]: 0%
IC50 [1]: 1.06 µM

CCN(CC(=O)N[C@@H](CC(=O)O)C(=O)N[C@@H](CC1CCCC1)C(=O)O)C(=O)CCCC1CCNCC1
IC50 [1]: 0.047 µM

CCN(CC(=O)N[C@@H](CC(=O)O)C(=O)N[C@H](C(=O)O)C1CCCCC1)C(=O)CCCC1CCNCC1
IC50 [1]: 0.032 µM

CCOC(=O)[C@H](CC1CCCCC1)NC(=O)[C@H](CC(=O)O)NC(=O)CN(CC)C(=O)CCCC1CCNCC1
IC50 [1]: 0.064 µM
IC50 [3]: 0.016 µM

CCN(CC(=O)N[C@@H](CC(=O)O)C(=O)N[C@@H](CC1CCCC2CCCCC21)C(=O)O)C(=O)CCCC1CCNCC1 (stereo partly specified)
IC50 [1]: 0.019 µM
IC50 [3]: 0.011 µM

CCN(CC(=O)N[C@@H](CC(=O)O)C(=O)N[C@H](C(=O)O)C(C)C)C(=O)CCCC1CCNCC1
inhibition [6]: 80%
inhibition [7]: 66%
inhibition [8]: 20%
IC50 [1]: 0.027 µM
IC50 [3]: 0.008 µM

CCN(CC(=O)N[C@@H](CC(=O)O)C(=O)NCCC1CCCCC1)C(=O)CCCC1CCNCC1
IC50 [2]: 0.01 µM
IC50 [1]: 0.072 µM

CCN(CC(=O)N[C@@H](CC(=O)O)C(=O)N[C@H](C(=O)O)C(C)C)C(=O)CCCCC1CCNCC1
IC50 [1]: 0.21 µM

CCN(CC(=O)N[C@@H](CC(=O)O)C(=O)N[C@H](C(=O)O)C(C)C)C(=O)CCCCN=C(N)N
inhibition [9]: 23%
inhibition [10]: 0%
inhibition [11]: 0%

CCN(CC(=O)N[C@@H](CC(=O)O)C(=O)N[C@H](C(=O)O)C(C)C)C(=O)CCCCCNC(=N)N
IC50 [1]: 0.47 µM

CCN(CC(=O)N[C@@H](CC(=O)O)C(=O)N[C@H](C(=O)O)C(C)C)C(=O)CCC1CCNCC1
IC50 [1]: 0.77 µM

CCN(CC(=O)N[C@@H](CC(=O)O)C(=O)N[C@@H](CC1CCCCCC1)C(=O)O)C(=O)CCCC1CCNCC1
IC50 [1]: 0.032 µM

CCN(CC(=O)N[C@@H](CC(=O)O)C(=O)N[C@@H](CC1CCCCC1)C(=O)O)C(=O)CCCC1CCNCC1
Activity [12]: 0.6 nmol/min/unit
IC50 [2]: 0.017 µM
IC50 [1]: 0.026 µM
IC50 [4]: 1010 µM
IC50 [5]: > 1750 µM
IC50 [13]: > 1650 µM

CCN(CC(=O)N[C@@H](CC(=O)O)C(=O)N[C@@H](CO)CC1CCCCC1)C(=O)CCCC1CCNCC1
IC50 [1]: 0.129 µM

CCN(CC(=O)N[C@@H](CC(=O)O)C(=O)N[C@@H](CCC1CCCCC1)C(=O)O)C(=O)CCCC1CCNCC1
IC50 [2]: 0.011 µM
IC50 [1]: 0.031 µM
IC50 ([4]; huvec): 1930 µM
IC50 ([5]; huvec): > 2400 µM
IC50 ([13]; huvec): > 2500 µM

CCN(CC(=O)N[C@@H](CC(=O)O)C(=O)N[C@@H](CC1CCC2CCCCC2C1)C(=O)O)C(=O)CCCC1CCNCC1 (stereo partly specified)
IC50 [1]: 0.096 µM

CCN(CC(=O)N[C@@H](CC(=O)O)C(=O)N[C@@H](Cc1cccc2ccccc12)C(=O)O)C(=O)CCCC1CCNCC1
Activity [12]: 3.1 nmol/min/unit
IC50 [2]: 0.022 µM
IC50 [1]: 0.11 µM

CCCC[C@H](NC(=O)[C@H](CC(=O)O)NC(=O)CN(CC)C(=O)CCCC1CCNCC1)C(=O)O
Activity [12]: 7.4 nmol/min/unit
IC50 [1]: 0.13 µM
IC50 [3]: 0.011 µM

CCN(CC(=O)N[C@@H](CC(=O)O)C(=O)N[C@@H](CC1CCCCCCC1)C(=O)O)C(=O)CCCC1CCNCC1
IC50 [1]: 0.078 µM

CCN(CC(=O)N[C@@H](CC(=O)O)C(=O)N[C@@H](CC(C)(C)C)C(=O)O)C(=O)CCCC1CCNCC1
IC50 [1]: 0.082 µM
IC50 [3]: 0.072 µM

CCN(CC(=O)N[C@@H](CC(=O)O)C(=O)N[C@H](CC1CCCCC1)C(=O)O)C(=O)CCCC1CCNCC1
IC50 [1]: 1.37 µM

CCN(CC(=O)N[C@@H](CC(=O)O)C(=O)N[C@@H](Cc1ccccc1)C(=O)O)C(=O)CCCC1CCNCC1
IC50 [1]: 0.064 µM

CCN(CC(=O)N[C@@H](CC(=O)O)C(=O)N[C@@H](CCCC1CCCCC1)C(=O)O)C(=O)CCCC1CCNCC1
IC50 [1]: 0.053 µM

From ChEMBL document CHEMBL1131578, “Design of a new class of orally active fibrinogen receptor antagonists” (J Med Chem, 1998)
